Hits are enriched below; roughly 2.7% of the tested compounds scored in any of these assays.
NTR1 agonist – NTR1 (human) agonism. activation, % at 20 µM. NTR1-U2OS beta-arrestin-GFP spot imaging, agonist mode. 330,000 compounds, 0.17% hits;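 active = activation at or above 40% of the spot to cytoplasm intensity ratio, with at least 20 cells analyzed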;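 note: 0% = DMSO without peptide and 100% = 100 nM NTR1 peptide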
MC4R antag cAMP – human MC4R antagonism in cAMP assay; MC4R-expressing cells, MTII-stimulated cAMP, LANCE TR-FRET; inhibition, % at 6.5 µM; AID 540295; P32245; 360,000 compounds, 0.48% hits;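 active = inhibition above its plate's cutoff, the mean of tested wells on that plate plus 3 SD, cut at about 29% in these data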;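 note: 0% = Melanotan II alone and 100% = Melanotan II plus saturating MCL0020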
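Material – human MC4R-expressing U2OS cells · Repeats – no replicates · Detection – TR-FRET with Eu-cAMP and labeled anti-cAMP, 671 nm · Times – compound 30 min, challenge 1 h, detection 1 h · Compound – single nominal compound dose of 6.5 µM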
HTR2A ag – mouse HTR2A agonism via beta-arrestin recruitment; P35363; CHO-K1 mHTR2A beta-arrestin complementation, luminescence; percent of 30 µM serotonin response; activation, % at 7.6 µM; 360,000 compounds, 0.66% hits;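 active = activation above a run cutoff, the mean activation of all tested compounds plus 3 SD, cut at about 14% in these data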;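 note: 0% = plate median of compound wells and 100% = 30 µM serotonin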
Lipid droplet – modulators of hepatic lipid droplet formation. 240,000 compounds, 0.4% hits. inhibition, % at 6.5 µM. AML12 mouse hepatocytes, oleate lipid droplets, BODIPY imaging. AID 1656;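 active = lipid droplet intensity inhibited by at least 50%, with more than 500 cells counted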
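Material – AML12 mouse liver cells · Also added – oleate loading, 100 µM · Compound dosing – 6.5 µM single-point dosing · Times – overnight treatment with compound plus oleate · Measured by – fluorescence imaging, 20x objective, two fields per well · Read-out – percent inhibition of filter-corrected integrated lipid droplet intensity per well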
MC4R barr agon – human MC4R agonism via beta-arrestin; P32245; U2OS MC4R beta-arrestin complementation, luminescence; percent of melanotan II response, DMSO zero; activation, % at 8.9 µM; 360,000 compounds, 0.98% hits; AID 540308;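 active = activation above a per-plate cutoff, the mean activation of sample wells on that plate plus 3 SD, cut at about 8% in these data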
PREPL inh – human PREPL enzyme inhibition. Q4J6C6. recombinant PREPL, fluorescence polarization activity-based probe. inhibition, % at 5.96 µM. 320,000 compounds, 0.68% hits; in the data active = inhibition above about 43%;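 note: 0% = enzyme with DMSO and 100% = wells lacking enzyme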
Target sequence (Q4J6C6 whole entry, looked up): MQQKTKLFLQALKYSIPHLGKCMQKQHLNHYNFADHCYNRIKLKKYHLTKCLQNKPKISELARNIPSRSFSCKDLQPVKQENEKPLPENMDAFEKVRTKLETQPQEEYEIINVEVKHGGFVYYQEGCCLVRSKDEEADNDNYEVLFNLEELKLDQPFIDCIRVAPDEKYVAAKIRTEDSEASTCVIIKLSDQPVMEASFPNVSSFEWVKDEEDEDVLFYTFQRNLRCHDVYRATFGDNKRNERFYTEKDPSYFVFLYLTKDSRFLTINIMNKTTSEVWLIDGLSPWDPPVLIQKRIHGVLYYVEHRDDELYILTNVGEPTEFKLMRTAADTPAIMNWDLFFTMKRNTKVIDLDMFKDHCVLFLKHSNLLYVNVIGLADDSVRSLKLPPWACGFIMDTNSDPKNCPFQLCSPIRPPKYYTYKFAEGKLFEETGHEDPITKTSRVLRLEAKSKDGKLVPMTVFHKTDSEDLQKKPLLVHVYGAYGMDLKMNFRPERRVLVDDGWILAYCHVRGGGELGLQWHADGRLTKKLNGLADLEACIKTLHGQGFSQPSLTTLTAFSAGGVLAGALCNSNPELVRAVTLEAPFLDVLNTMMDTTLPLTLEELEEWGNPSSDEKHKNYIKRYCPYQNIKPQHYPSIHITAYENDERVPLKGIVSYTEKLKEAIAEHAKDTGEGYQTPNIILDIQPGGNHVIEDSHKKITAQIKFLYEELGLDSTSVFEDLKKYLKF
Lipid drop inh – hepatic lipid droplet formation inhibition, confirmed | shares compounds with Lipid droplet | AML12 mouse hepatocytes, BODIPY lipid droplet imaging; droplets induced with 100 µM oleic acid | inhibition, % at 5.2 µM | 870 compounds, 65% hits;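 active = inhibition of lipid droplet metric at least 50%, with more than 300 cells in each of four replicates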;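 note: plate controls were DMSO with oleic acid for no effect and 5 µM Triacsin-C for full effect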
AML12 tox img – counter-screen for cytotoxicity in AML12 mouse hepatocytes | shares compounds with Lipid droplet | DAPI nuclear morphology cytotoxicity imaging; stronger effect = higher value; cells fed 100 µM oleate overnight | z-score at 5 µM | 870 compounds, 3% hits; in the data active = z-score above about 6.3;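 note: compound exposure lasted overnight at 37 °C before fixation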
AML12 tox ATP – confirmation of cytotoxicity in AML12 mouse hepatocytes. shares compounds with Lipid droplet. AML12 mouse hepatocyte viability, ATP luminescence; cells loaded with 100 µM oleic acid. cytotoxicity, % at 50 µM. 530 tested, under 10 active;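 active = cytotoxicity above 50% in each of four replicates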;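 note: compound exposure lasted overnight at 37 °C before the ATP read; 0% = DMSO-treated cells and 100% = wells with no cells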
Numbers without * were called inactive; / = no result given.

SMILES	NTR1 agonist	MC4R antag cAMP	HTR2A ag	Lipid droplet	MC4R barr agon	PREPL inh	Lipid drop inh	AML12 tox img	AML12 tox ATP
CC(C)(C)OC(=O)N1CCC[C@H]1C(=O)NCc1ccc(F)cc1F	/	/	2.5	/	/	/	/	/	/
CN1c2ccsc2/C(=N/NC(=O)c2c(F)cccc2F)CS1(=O)=O	-0.5	-1.4	2.0	5.1	-2.6	0.2	/	/	/
CCC1=NN=C(c2ccc(F)cc2)C(c2c[nH]c3ccccc23)N1O (configuration not stated)	2.0	-0.1	2.2	64.7*	-0.7	-11.4	30.1	-0.89	/
C[C@](N)(Cc1ccc(O)c(O)c1)C(=O)O	/	0.6	3.2	0.3	-1.8	/	/	/	/
CC(C)(C)c1cc(Br)c(O)c(N=Nc2ccc(S(=O)(=O)N3CCOCC3)cc2)c1	4.6	5.6	0.5	56.2*	-1.9	2.6	102.2*	-0.349	18.5
COc1ccccc1Nc1nnc(SCC(=O)Nc2nc(-c3ccc(F)cc3)cs2)s1	-0.1	8.4	1.2	67.5*	5.9	-2.4	45.5	0.436	/
O=C(COC(=O)CNC(=O)c1ccccc1)NCc1ccc2c(c1)OCO2	-0.9	19.6	-4.2	/	-5.0	7.1	/	/	/
CN(C(=O)COC(=O)c1cnc(Cl)c(Cl)c1)C1CCS(=O)(=O)C1 (configuration not stated)	1.9	11.5	-0.9	28.8	-1.3	1.9	/	/	/
COc1ccccc1CNS(=O)(=O)c1ccc2c(c1)CC(C)N2C(=O)C1CCC1 (configuration not stated)	1.8	0.6	6.7	64.4*	-1.4	-4.7	99.3*	0.0839	21.5
Clc1cccc(Nc2nc(-c3ccncc3)cs2)c1	16.8	20.8	13.5	91.2*	0.1	-9.3	57.8	17.2*	/
Cc1ccc(S(=O)(=O)NC2=C(N3CCN(c4ccccc4F)CC3)C(=O)c3ccccc3C2=O)cc1	3.1	3.3	4.1	/	-3.0	29.9	/	/	/
CCOc1ccccc1Nc1nnc(SCC(=O)Nc2nc(-c3ccc(OC)cc3)cs2)s1	0.6	6.8	1.5	91.1*	0.2	6.8	104.0*	0.275	6.0
CCOC(=O)N1CCN(C(=O)CSCC(=O)Nc2nc(-c3cccs3)cs2)CC1	0.5	-5.3	-3.6	78.7*	-0.6	18.2	96.9*	-0.235	18.6
COc1ccc(NC(=O)COC(=O)c2ccc3c(c2)OCCO3)cc1	/	9.7	-0.1	/	0.3	/	/	/	/
CCOc1cc2c(cc1OCC)C(c1ccc(OC)cc1)N(c1ccccc1)C(=O)C2 (configuration not stated)	1.4	-3.8	4.2	50.9*	0.5	16.6	60.1*	-1.05	1.7
CC1Cc2cc(S(=O)(=O)NCCC(=O)N(C)Cc3ccccc3)ccc2N1C(=O)C1CC1 (configuration not stated)	-0.5	-2.2	-5.8	61.0*	-2.0	5.7	66.7*	-0.836	20.6
CCCOc1ccccc1C(=O)N(Cc1ccc(C)o1)C1CCS(=O)(=O)C1 (configuration not stated)	-0.4	1.2	-0.2	64.6*	-1.8	0.5	77.6*	0.476	-3.1
C[C@H](CO)N1C[C@H](C)[C@@H](CN(C)Cc2cccnc2)OCc2cnnn2CCCC1=O	/	6.9	3.8	/	0.6	/	/	/	/
CCOC(=O)c1c(C)n(-c2ccccc2)c2ccc(OCCN(C)C)cc12	3.1	6.6	-6.7	-9.5	1.9	12.0	/	/	/
COc1ccc(C(=O)O/N=C(\N)c2ccccn2)cc1	-0.3	-5.4	-0.7	66.0*	-2.7	12.6	20.0	-0.241	/
CCNC(=S)N1CCc2cc(OC)c(OC)cc2C1COc1ccccc1OC (configuration not stated)	1.3	12.1	-6.3	62.1*	-0.5	-2.6	92.8*	-0.377	2.6
CCCCOc1ccccc1C(=O)N(Cc1ccc(C)o1)C1CCS(=O)(=O)C1 (configuration not stated)	0.0	-6.3	-10.9	64.4*	-0.7	-4.7	96.9*	0.928	10.1
O=C1NC[C@@H](c2ccccc2)OC(=O)[C@H](Cc2ccc(F)cc2)C/C=C\C[C@H]1CC(=O)N(CCO)Cc1ccccc1	2.1	15.3	4.0	/	-1.8	39.0	/	/	/
Brc1ccc(CSc2ccc3nnc(-c4cccnc4)n3n2)cc1	10.9	-42.9	4.9	-0.1	0.8	19.8	/	/	/
Cc1cc(C)n(-c2nc3ccccc3c(=O)n2OCC(=O)Nc2c(C)cccc2C)n1	-0.1	1.4	0.2	-10.1	0.7	0.8	/	/	/
SMILES	NTR1 agonist	MC4R antag cAMP	HTR2A ag	Lipid droplet	MC4R barr agon	PREPL inh	Lipid drop inh	AML12 tox img	AML12 tox ATP
O=C(CSCC(=O)N1CCCc2ccccc21)Nc1nc(-c2ccccc2)cs1	3.6	2.8	-3.1	69.0*	2.9	-2.6	90.0*	-0.0781	24.2
CN(C)c1ccc(S(=O)(=O)N2CCCCC2)cc1NC(=O)CCNC(=O)c1ccc(Cl)cc1	-2.4	-2.5	-0.8	/	0.5	-4.6	/	/	/
COc1ccc(OC)c(C2NC(=O)NC(C)=C2C(=O)OC2CCCCC2)c1 (configuration not stated)	1.4	-1.3	-0.1	-6.4	-0.4	2.9	/	/	/
COc1ccccc1CNS(=O)(=O)c1ccc2c(c1)CC(C)N2C(=O)C1CC1 (configuration not stated)	0.3	3.2	7.9	79.4*	-3.9	-3.2	106.0*	-1.11	17.9
CCC(C)(C)NC(=O)C(c1ccc(C)cc1)N(CC1CCCO1)C(=O)CCC(=O)Nc1ccccn1 (configuration not stated)	0.3	9.7	-6.1	60.9*	-0.8	-12.4	51.2	-0.152	/
Cc1cnc(C(=O)OC(C)C(=O)NCc2ccccc2)cn1 (configuration not stated)	0.0	-2.9	1.6	/	-4.0	3.6	/	/	/
COc1ccc(NC(=O)Nc2cccc3ccccc23)c(OC)c1	2.9	-1.8	-2.8	55.8*	-2.1	6.1	82.9*	-0.235	8.8
COc1ccc(C/C(C)=N/NS(=O)(=O)c2ccc(Br)cc2)cc1	0.9	-1.0	-3.2	8.9	0.6	-44.2	/	/	/
